Active and inactive are the calls of the source.
What was measured:
HEK293 [1] = test: Inhibition of DC-SIGN expression in HEK293 cells expressing DC-SIGN at 100 uM by Western blot analysis; type: functional, cell-based; settings: Homo sapiens
How it was run: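 293/DC-SIGN cells (1 × 10⁷ per 10-cm dish, DMEM complete medium, 16 h) were washed and exposed to 100 μM resveratrol for 0, 30, 60, 90 or 120 min. Lysates in SDS sample buffer with protease inhibitors were boiled and run on 10% SDS-PAGE, then blotted to nitrocellulose. Probes were anti-DC-SIGN or anti-β-actin mAb (4°C overnight), then HRP anti-mouse IgG.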

THP-1 [2] = test: Inhibition of phagocytosis of FITC-conjugated Staphylococcus aureus 209P in human THP1 cells using trypan blue staining after 40 mins by flow cytometry; type: functional, cell-based
RAW264.7 [3] = test: Inhibition of phagocytosis of FITC-conjugated Escherichia coli K12 in mouse RAW264.7 cells using trypan blue staining after 80 mins by flow cytometry; type: functional, cell-based
How it was run: (§1)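 Serum-free THP-1 or RAW264.7 cells were treated 1 h with resveratrol, then incubated 0, 20, 40, 60 or 80 min with heat-killed FITC-E. coli at 1:100 cell:bacterium. Outer fluorescence was quenched with 0.2% trypan blue and cells fixed in 1% paraformaldehyde. Internalized fluorescence was read as flow cytometry MFI; mean and SD of triplicates.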

RAW264.7 [4] = test: Inhibition of FSL-1-induced increase in phagocytosis of FITC-conjugated Staphylococcus aureus 209P in mouse RAW264.7 cells using trypan blue staining after 20 mins by flow cytometry; type: functional, cell-based
How it was run: (§2)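 THP-1 or RAW264.7 cells (1 × 10⁶/ml) were pretreated 24 h with FSL-1 (0, 1, 10, 100 nM), washed, then given resveratrol (10, 50, 100 μM) for 1 h serum-free. Heat-killed FITC-E. coli (1:10) or FITC-S. aureus (1:100) followed. Surface fluorescence was quenched with 0.2% trypan blue and cells fixed in 1% paraformaldehyde. Flow cytometry mean fluorescence intensity, triplicates.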

THP-1 [5] = test: Inhibition of phagocytosis of FITC-conjugated Escherichia coli K12 in human THP1 cells using trypan blue staining after 20 mins by flow cytometry; type: functional, cell-based; how it was run: as §1
RAW264.7 [6] = test: Inhibition of heat killed Escherichia coli K12-induced TNF alpha production in mouse RAW264.7 cells at 1 to 100 uM after 6 hrs by ELISA; type: functional, cell-based
How it was run: (§3)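 THP-1 or RAW264.7 cells (1 × 10⁶/well, 16 h) were washed and pretreated 1 h with resveratrol. Serum-free stimulation with heat-killed E. coli or S. aureus at 1:100 followed for 0, 2, 4 or 6 h. TNF-α in supernatants (400 × g spin) was measured by ELISA: human kit for THP-1, mouse kit for RAW264.7. Triplicates.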

HEK293 [7] = test: Inhibition of heat killed Escherichia coli K12-induced nuclear translocation of p65 element of NF-kappaB in HEK293 cells expressing TLR2 at 100 uM pretreated for 1 hr before 6 hrs heat killed bacterial stimulation by immunostaining method; type: cell-based; settings: Homo sapiens
How it was run: (§4)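 293/TLR2 cells on poly-L-lysine coverslips were given 100 μM resveratrol or 0.1% DMSO for 1 h, then heat-killed E. coli or S. aureus (1:100) for 6 h. Cells were fixed in methanol at −20°C for 5 min and stained with rabbit anti-p65 pAb (1 μg/ml, 45 min RT), then Alexa 594 anti-rabbit IgG. Nuclear p65 was viewed by confocal microscopy.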

RAW264.7 [8] = test: Inhibition of heat killed Staphylococcus aureus 209P-induced TNF alpha production in mouse RAW264.7 cells at 1 to 100 uM after 6 hrs by ELISA; type: functional, cell-based; how it was run: as §3
RAW264.7 [9] = test: Inhibition of phagocytosis of FITC-conjugated Staphylococcus aureus 209P in mouse RAW264.7 cells using trypan blue staining after 20 mins by flow cytometry; type: functional, cell-based
THP-1 [10] = test: Inhibition of FSL-1-induced increase in phagocytosis of FITC-conjugated Escherichia coli K12 in human THP1 cells assessed as reduction in number of cells phagocytosing bacteria per cell after 1 hr by CLSM; type: functional, cell-based
How it was run: (§5)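 THP-1 cells (1 × 10⁶/ml) were held 24 h with or without 100 nM FSL-1, washed, then given 100 μM resveratrol or 0.1% DMSO for 1 h. Heat-killed FITC-E. coli (1:100) was added for 1 h, cells were stained with concanavalin A, fixed in 3% paraformaldehyde and imaged by confocal microscopy. Readouts: particles per cell among 3,500 cells; % cells with bacteria per field (>100 cells), 25 fields.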

THP-1 [11] = test: Inhibition of heat killed Staphylococcus aureus 209P-induced TNF alpha production in human THP1 cells at 1 to 100 uM after 6 hrs by ELISA; type: functional, cell-based; how it was run: as §3
HEK293 [12] = test: Inhibition of heat killed Staphylococcus aureus 209P-induced nuclear translocation of p65 element of NF-kappaB in HEK293 cells expressing TLR2 at 100 uM pretreated for 1 hr before 6 hrs heat killed bacterial stimulation by immunostaining method; type: cell-based; settings: Homo sapiens; how it was run: as §4
THP-1 [13] = test: Inhibition of phagocytosis of FITC-conjugated Staphylococcus aureus 209P in human THP1 cells using trypan blue staining after 20 mins by flow cytometry; type: functional, cell-based
RAW264.7 [14] = test: Inhibition of phagocytosis of FITC-conjugated Staphylococcus aureus 209P in mouse RAW264.7 cells using trypan blue staining after 80 mins by flow cytometry; type: functional, cell-based
RAW264.7 [15] = test: Inhibition of phagocytosis of FITC-conjugated Staphylococcus aureus 209P in mouse RAW264.7 cells assessed as reduction in ratio of number of bacterial cells to phagocytes using trypan blue staining by flow cytometry; type: functional, cell-based
How it was run: (§6)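 THP-1 or RAW264.7 cells received resveratrol for 1 h serum-free, then a range of doses of heat-killed FITC-E. coli or FITC-S. aureus. Trypan blue (0.2%) quenched bound bacteria and 1% paraformaldehyde fixed the cells. Flow cytometry MFI of internalized bacteria was plotted against bacterial dose; triplicates.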

THP-1 [16] = test: Inhibition of phagocytosis of FITC-conjugated Staphylococcus aureus 209P in human THP1 cells using trypan blue staining after 60 mins by flow cytometry; type: functional, cell-based
THP-1 [17] = test: Inhibition of phagocytosis of FITC-conjugated Escherichia coli K12 in human THP1 cells using trypan blue staining after 80 mins by flow cytometry; type: functional, cell-based; how it was run: as §1
HEK293 [18] = test: Inhibition of heat killed Escherichia coli K12-induced NF-kappaB activation in HEK293 cells expressing TLR2 pretreated for 1 hr before 6 hrs heat killed bacterial stimulation by luciferase reporter gene assay; type: cell-based; settings: Homo sapiens
How it was run: (§7)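 293/TLR2 cells (1 × 10⁵/well) were transfected with 50 ng pNF-κB-Luc, 5 ng pRL-TK and 445 ng pcDNA3. After 24 h they were pretreated 1 h with resveratrol, then stimulated 6 h serum-free with FSL-1 (1, 10, 100 nM) or heat-killed E. coli or S. aureus (1:1, 1:10, 1:100). Dual luciferase readout, triplicates.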

THP-1 [19] = test: Inhibition of FSL-1-induced increase in phagocytosis of FITC-conjugated Escherichia coli K12 in human THP1 cells using trypan blue staining after 20 mins by flow cytometry; type: functional, cell-based; how it was run: as §2
THP-1 [20] = test: Inhibition of FSL-1-induced increase in phagocytosis of FITC-conjugated Staphylococcus aureus 209P in human THP1 cells using trypan blue staining after 20 mins by flow cytometry; type: functional, cell-based; how it was run: as §2
THP-1 [21] = test: Inhibition of FSL-1-induced increase in phagocytosis of FITC-conjugated Escherichia coli K12 in human THP1 cells assessed as reduction in number of phagocytosing bacteria to total number of cells after 1 hr by CLSM; type: functional, cell-based; how it was run: as §5
THP-1 [22] = test: Inhibition of phagocytosis of FITC-conjugated Staphylococcus aureus 209P in human THP1 cells using trypan blue staining after 80 mins by flow cytometry; type: functional, cell-based
THP-1 [23] = test: Inhibition of FSL1-induced upregulation of DC-SIGN mRNA expression in human THP1 cells at 100 uM after 1 hr by RT-PCR; type: functional, cell-based
How it was run: (§8)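 Serum-free THP-1 cells primed 24 h with 100 nM FSL-1 were given 100 μM resveratrol or 0.1% DMSO for 1 h. Total RNA from 5 × 10⁶ cells was reverse-transcribed with oligo(dT) and PCR-amplified for MSR1, CD36, DC-SIGN and Dectin-1 (30 cycles) with β-actin as reference (25 cycles). Products were resolved on 3% agarose with ethidium bromide.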

HEK293 [24] = test: Inhibition of FSL1-induced NF-kappaB activation in HEK293 cells expressing TLR2 pretreated for 1 hr before 6 hrs-FSL1 stimulation by luciferase reporter gene assay; type: cell-based; settings: Homo sapiens; how it was run: as §7
THP-1 [25] = test: Inhibition of phagocytosis of FITC-conjugated Escherichia coli K12 in human THP1 cells assessed as reduction in ratio of number of bacterial cells to phagocytes using trypan blue staining by flow cytometry; type: functional, cell-based; how it was run: as §6
RAW264.7 [26] = test: Inhibition of FSL-1-induced increase in phagocytosis of FITC-conjugated Escherichia coli K12 in mouse RAW264.7 cells using trypan blue staining after 20 mins by flow cytometry; type: functional, cell-based; how it was run: as §2
THP-1 [27] = test: Inhibition of phagocytosis of FITC-conjugated Escherichia coli K12 in human THP1 cells using trypan blue staining after 40 mins by flow cytometry; type: functional, cell-based; how it was run: as §1
THP-1 [28] = test: Inhibition of heat killed Escherichia coli K12-induced TNF alpha production in human THP1 cells at 1 to 100 uM after 6 hrs by ELISA; type: functional, cell-based; how it was run: as §3
RAW264.7 [29] = test: Inhibition of phagocytosis of FITC-conjugated Staphylococcus aureus 209P in mouse RAW264.7 cells using trypan blue staining after 40 mins by flow cytometry; type: functional, cell-based
THP-1 [30] = test: Inhibition of phagocytosis of FITC-conjugated Escherichia coli K12 in human THP1 cells using trypan blue staining after 60 mins by flow cytometry; type: functional, cell-based; how it was run: as §1
RAW264.7 [31] = test: Inhibition of phagocytosis of FITC-conjugated Escherichia coli K12 in mouse RAW264.7 cells using trypan blue staining after 20 mins by flow cytometry; type: functional, cell-based; how it was run: as §1
RAW264.7 [32] = test: Inhibition of phagocytosis of FITC-conjugated Escherichia coli K12 in mouse RAW264.7 cells using trypan blue staining after 60 mins by flow cytometry; type: functional, cell-based; how it was run: as §1
RAW264.7 [33] = test: Inhibition of phagocytosis of FITC-conjugated Staphylococcus aureus 209P in mouse RAW264.7 cells using trypan blue staining after 60 mins by flow cytometry; type: functional, cell-based
THP-1 [34] = test: Inhibition of phagocytosis of FITC-conjugated Staphylococcus aureus 209P in human THP1 cells assessed as reduction in ratio of number of bacterial cells to phagocytes using trypan blue staining by flow cytometry; type: functional, cell-based; how it was run: as §6
HEK293 [35] = test: Inhibition of phagocytosis of heat killed FITC-conjugated Escherichia coli K12 in HEK293 at 100 uM by after 1 hr; type: functional, cell-based; settings: Homo sapiens
How it was run: (§9)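 293/DC-SIGN cells (5 × 10⁵/ml) were plated the day before, washed and treated 1 h with resveratrol. Heat-killed FITC-E. coli or S. aureus were added for 1 h at various cell:bacterium ratios. Trypan blue (0.2%) quenched surface fluorescence and 1% paraformaldehyde fixed the cells. Flow cytometry MFI, triplicates.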

HEK293 [36] = test: Inhibition of heat killed Staphylococcus aureus 209P-induced NF-kappaB activation in HEK293 cells expressing TLR2 pretreated for 1 hr before 6 hrs heat killed bacterial stimulation by luciferase reporter gene assay; type: cell-based; settings: Homo sapiens; how it was run: as §7
RAW264.7 [37] = test: Inhibition of phagocytosis of FITC-conjugated Escherichia coli K12 in mouse RAW264.7 cells assessed as reduction in ratio of number of bacterial cells to phagocytes using trypan blue staining by flow cytometry; type: functional, cell-based; how it was run: as §6
HEK293 [38] = test: Inhibition of phagocytosis of heat killed FITC-conjugated Staphylococcus aureus 209P in HEK293 at 100 uM after 1 hr; type: functional, cell-based; settings: Homo sapiens; how it was run: as §9
RAW264.7 [39] = test: Inhibition of phagocytosis of FITC-conjugated Escherichia coli K12 in mouse RAW264.7 cells using trypan blue staining after 40 mins by flow cytometry; type: functional, cell-based; how it was run: as §1
THP-1 [40] = test: Inhibition of FSL1-induced upregulation of MSR1 mRNA expression in human THP1 cells at 100 uM after 1 hr by RT-PCR; type: functional, cell-based; how it was run: as §8
THP-1 [41] = test: Inhibition of FSL1-induced upregulation of CD36 mRNA expression in human THP1 cells at 100 uM after 1 hr by RT-PCR; type: functional, cell-based; how it was run: as §8
THP-1 [42] = test: Inhibition of FSL1-induced upregulation of dectin-1 mRNA expression in human THP1 cells at 100 uM after 1 hr by RT-PCR; type: functional, cell-based; how it was run: as §8

Measured: Activity

Oc1ccc(/C=C/c2cc(O)cc(O)c2)cc1
active: HEK293 [1] | THP-1 [2] Dose-dependent effect | RAW264.7 [3] Dose-dependent effect | RAW264.7 [4] Dose-dependent effect | THP-1 [5] Dose-dependent effect | RAW264.7 [6] | HEK293 [7] | RAW264.7 [8] | RAW264.7 [9] Dose-dependent effect | THP-1 [10] | THP-1 [11] | HEK293 [12] | THP-1 [13] Dose-dependent effect | RAW264.7 [14] Dose-dependent effect | RAW264.7 [15] | THP-1 [16] Dose-dependent effect | THP-1 [17] Dose-dependent effect | HEK293 [18] | THP-1 [19] Dose-dependent effect | THP-1 [20] Dose-dependent effect | THP-1 [21] | THP-1 [22] Dose-dependent effect | THP-1 [23] | HEK293 [24] Dose-dependent effect | THP-1 [25] | RAW264.7 [26] Dose-dependent effect | THP-1 [27] Dose-dependent effect | THP-1 [28] | RAW264.7 [29] Dose-dependent effect | THP-1 [30] Dose-dependent effect | RAW264.7 [31] Dose-dependent effect | RAW264.7 [32] Dose-dependent effect | RAW264.7 [33] Dose-dependent effect | THP-1 [34] | HEK293 [35] Dose-dependent effect | HEK293 [36] | RAW264.7 [37] | HEK293 [38] Dose-dependent effect | RAW264.7 [39] Dose-dependent effect | THP-1 [40] | THP-1 [41] | THP-1 [42]
